Measurements as given in ChEMBL document CHEMBL2069268, “Opioid activity of spinally selective analogues of N-naphthoyl-β-naltrexamine in HEK-293 cells and mice” (J Med Chem, 2012).
The source made the active and inactive calls.

Legend:
[1] = target: Delta-type opioid receptor (Homo sapiens) (UniProt P41143); assay: Agonist activity at human delta opioid receptor expressed in HEK cells assessed as induction of intracellular calcium release by FLIPR assay; assay type: functional, cell-based; conditions: HEK293
Chain of Delta-type opioid receptor (Homo sapiens) (P41143 whole entry): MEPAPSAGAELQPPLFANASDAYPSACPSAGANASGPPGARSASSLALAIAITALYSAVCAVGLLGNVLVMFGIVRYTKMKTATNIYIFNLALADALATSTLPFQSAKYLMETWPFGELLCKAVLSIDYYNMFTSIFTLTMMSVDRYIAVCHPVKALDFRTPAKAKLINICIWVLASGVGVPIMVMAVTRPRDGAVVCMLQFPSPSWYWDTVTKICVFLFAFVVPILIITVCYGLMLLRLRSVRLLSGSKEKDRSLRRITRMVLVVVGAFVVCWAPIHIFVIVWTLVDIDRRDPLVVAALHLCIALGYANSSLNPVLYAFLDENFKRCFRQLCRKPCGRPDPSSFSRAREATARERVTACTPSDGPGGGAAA
Procedure, shortened: (§1)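 HEK-293 cells stably carrying chimeric Δ6-Gαqi4-myr (zeocin selection, DMEM+10% FBS, 37 °C, 10% CO2) transiently transfected with opioid receptor DNA (200 ng/20,000 cells); seeded 24 h later; day 3 loaded with Ca2+ dye 60 min at 37 °C. After 30 s equilibration, ligand added over a concentration range; fluorescence read; ΔRFU (max−min) per concentration fitted by nonlinear regression; peak effect recorded; ≥3 independent runs, 4 internal replicates.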

[2] = target: Opioid receptors; mu & kappa (Homo sapiens) (UniProt P41145+P35372); assay: Agonist activity at human mu-kappa opioid receptor expressed in HEK cells assessed as induction of intracellular calcium release by FLIPR assay; assay type: functional, cell-based; conditions: HEK293; procedure, shortened: as §1
Chain of Opioid receptors; mu & kappa (Homo sapiens) (P35372 whole entry, looked up): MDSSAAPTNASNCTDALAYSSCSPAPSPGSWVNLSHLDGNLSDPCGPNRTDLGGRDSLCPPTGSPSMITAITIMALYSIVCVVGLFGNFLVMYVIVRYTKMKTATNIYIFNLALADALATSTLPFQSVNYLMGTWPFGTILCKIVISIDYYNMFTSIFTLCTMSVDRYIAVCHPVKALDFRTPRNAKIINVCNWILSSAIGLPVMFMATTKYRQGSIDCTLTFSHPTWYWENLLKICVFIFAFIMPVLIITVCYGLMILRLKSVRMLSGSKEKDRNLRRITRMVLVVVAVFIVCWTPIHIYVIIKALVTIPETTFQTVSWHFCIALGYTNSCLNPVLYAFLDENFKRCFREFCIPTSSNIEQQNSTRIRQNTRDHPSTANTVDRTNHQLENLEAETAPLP
Chain of Opioid receptors; mu & kappa (Homo sapiens) (P41145 whole entry, looked up): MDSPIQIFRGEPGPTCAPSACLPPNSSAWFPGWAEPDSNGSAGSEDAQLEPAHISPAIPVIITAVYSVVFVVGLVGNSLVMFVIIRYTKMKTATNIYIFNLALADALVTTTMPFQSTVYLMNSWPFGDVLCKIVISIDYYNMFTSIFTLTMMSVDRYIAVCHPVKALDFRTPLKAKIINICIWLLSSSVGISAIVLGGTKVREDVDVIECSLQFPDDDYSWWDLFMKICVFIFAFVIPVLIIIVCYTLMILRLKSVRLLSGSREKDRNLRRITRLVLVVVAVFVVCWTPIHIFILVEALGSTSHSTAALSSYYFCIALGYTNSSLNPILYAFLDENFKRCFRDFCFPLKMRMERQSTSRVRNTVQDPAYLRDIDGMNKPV

[3] = target: Opioid receptors; mu & delta (Homo sapiens) (UniProt P41143+P35372); assay: Agonist activity at human mu-delta opioid receptor expressed in HEK cells assessed as induction of intracellular calcium release by FLIPR assay; assay type: functional, cell-based; conditions: HEK293; procedure, shortened: as §1
Chain of Opioid receptors; mu & delta (Homo sapiens) (P35372 whole entry, looked up): as the sequence (P35372 whole entry, looked up) above
Chain of Opioid receptors; mu & delta (Homo sapiens) (P41143 whole entry, looked up): as the sequence (P41143 whole entry) above

Mus musculus [4] = assay: Antinociceptive effect in intrathecally dosed ICR-CD1 mouse assessed as peak time effect by tail flick test; assay type: functional
Procedure, shortened: (§2)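 Male ICR-CD1 mice (17–25 g), conscious, dosed intrathecally in 5 μl (10% DMSO stock diluted to ≤1% DMSO). Radiant-heat tail-flick; %MPE = (test−control)/(10−control)×100 with 10 s cutoff. Peak antinociception located by time course at 10, 20, 30, 60 min. ≥3 groups of 8–10 mice per curve, mice used once; ED50 with 95% CI by nonlinear regression.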

Mus musculus [5] = assay: Antinociceptive effect in intracerebroventricular dosed ICR-CD1 mouse assessed as peak time effect by tail flick test; assay type: functional
Procedure, shortened: (§3)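 Male ICR-CD1 mice (17–25 g), conscious, given compound i.c.v. in 5 μl (stock in 10% DMSO, diluted to ≤1% DMSO). Radiant-heat tail-flick latency, 10 s cutoff; %MPE = (test−control)/(10−control)×100. Peak time from time course at 10, 20, 30, 60 min. ≥3 groups of 8–10 mice per dose-response curve, each mouse used once; ED50 with 95% CI by nonlinear regression.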

Mus musculus [6] = assay: Toxicity in intrathecally dosed ICR-CD1 mouse assessed as dose tolerance after 24 hrs; assay type: organism-based; conditions: in vivo, icv_or_intrathecal
Procedure, shortened: (§4)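 Acute 24 h tolerance in male ICR-CD1 mice by i.c.v. or i.t. route: highest (ED80–90) dose of the day-1 dose-response curve repeated on the same mice 24 h later; tail-flick %MPE compared between days; no significant difference taken as not tolerant.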

Mus musculus [7] = assay: Antinociceptive effect in intrathecally dosed ICR-CD1 mouse by tail flick test; assay type: functional; procedure, shortened: as §2
Mus musculus [8] = assay: Antinociceptive effect in intracerebroventricular dosed ICR-CD1 mouse by tail flick test; assay type: functional; procedure, shortened: as §3
Mus musculus [9] = assay: Toxicity in intracerebroventricular dosed ICR-CD1 mouse assessed as dose tolerance after 24 hrs; assay type: organism-based; conditions: in vivo, icv_or_intrathecal; procedure, shortened: as §4
[10] = target: Opioid receptors; delta & kappa (Homo sapiens) (UniProt P41145+P41143); assay: Agonist activity at human delta-kappa opioid receptor expressed in HEK cells assessed as induction of intracellular calcium release by FLIPR assay; assay type: functional, cell-based; conditions: HEK293; procedure, shortened: as §1
Chain of Opioid receptors; delta & kappa (Homo sapiens) (P41143 whole entry, looked up): as the sequence (P41143 whole entry) above
Chain of Opioid receptors; delta & kappa (Homo sapiens) (P41145 whole entry, looked up): as the sequence (P41145 whole entry, looked up) above

Mus musculus [11] = assay: Antinociceptive effect in intrathecally dosed wild type ICR-CD1 mouse after 20 mins in presence of NTI; assay type: functional
Procedure, shortened: (§5)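 Wild-type male ICR-CD1 mice dosed intrathecally in 5 μl (≤1% DMSO) with antagonist timed to peak with agonist: NTI 5 nmol/mouse or nor-BNI 2.5 nmol/mouse, each 20 min peak time.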

Mus musculus [12] = assay: Antinociceptive effect in intrathecally dosed wild type ICR-CD1 mouse after 20 mins in presence of nor-BNI; assay type: functional; procedure, shortened: as §5
Mus musculus [13] = assay: Antinociceptive effect in intrathecally dosed MOR-KO mouse; assay type: functional, organism-based
Procedure, shortened: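 MOR-KO mice, 13–15 weeks old, equal males and females, eight per group, given compound intrathecally in 5 μl (≤1% DMSO); antinociception scored by radiant-heat tail-flick as %MPE with 10 s cutoff.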

SMILES | Activity [1] | Activity [2] | Activity [3] | Time (Mus musculus [4]) [min] | Time (Mus musculus [5]) [min] | Activity (Mus musculus [6]) | ED50 (Mus musculus [7]) [pmol] | ED50 (Mus musculus [8]) [pmol] | MPE (Mus musculus [7]) | MPE (Mus musculus [8]) | Activity (Mus musculus [9]) | Activity [10] | ED50 (Mus musculus [11]) [nmol] | ED50 (Mus musculus [12]) [nmol] | Activity (Mus musculus [13])
O=C(N[C@@H]1CC[C@@]2(O)[C@H]3Cc4ccc(O)c5c4[C@@]2(CCN3CC2CC2)[C@H]1O5)c1nccc2ccccc12 | inactive | Active | Active | 20 | 10 | Non-toxic | 1408 | 2070 | – | – | – | – | – | – | –
O=C(N[C@H]1CC[C@@]2(O)[C@H]3Cc4ccc(O)c5c4[C@@]2(CCN3CC2CC2)[C@H]1O5)c1ccc2ccccc2c1 | – | inactive | – | – | – | – | – | – | <=60% | <=60% | – | – | – | – | –
O=C(N[C@@H]1CC[C@@]2(O)[C@H]3Cc4ccc(O)c5c4[C@@]2(CCN3CC2CC2)[C@H]1O5)c1cnc2ccccc2n1 | inactive | Active | Active | 5 | – | Non-toxic | 50.8 | 757.2 | – | – | – | – | – | – | –
Cl.O=C(N[C@@H]1CC[C@@]2(O)[C@H]3Cc4ccc(O)c5c4[C@@]2(CCN3CC2CC2)[C@H]1O5)c1ccc2ccccc2c1 | – | Active | – | 5 | 20 | Non-toxic | 18.7 | 2060 | – | – | Toxic | – | – | – | –
COc1ccc2cc(C(=O)N[C@@H]3CC[C@@]4(O)[C@H]5Cc6ccc(O)c7c6[C@@]4(CCN5CC4CC4)[C@H]3O7)ccc2c1 | – | – | – | 5 | 10 | – | – | – | <=60% | <=60% | – | – | – | – | –
CN(C(=O)c1ccc2ccccc2c1)[C@@H]1CC[C@@]2(O)[C@H]3Cc4ccc(O)c5c4[C@@]2(CCN3CC2CC2)[C@H]1O5 | Active | inactive | – | – | – | – | – | – | <=60% | <=60% | – | – | – | – | –
O=C(N[C@@H]1CC[C@@]2(O)[C@H]3Cc4ccc(O)c5c4[C@@]2(CCN3CC2CC2)[C@H]1O5)c1cccc2ccccc12 | – | Active | – | – | – | – | 20.9 | – | – | <=60% | Toxic | Active | – | – | –
COc1cc2ccccc2cc1C(=O)N[C@@H]1CC[C@@]2(O)[C@H]3Cc4ccc(O)c5c4[C@@]2(CCN3CC2CC2)[C@H]1O5 | Active | – | – | 5 | – | Non-toxic | 115.1 | 312.4 | – | – | Toxic | – | – | – | –
O=C(N[C@@H]1CC[C@@]2(O)[C@H]3Cc4ccc(O)c5c4[C@@]2(CCN3CC2CC2)[C@H]1O5)c1cccc2ncccc12 | inactive | – | – | – | – | – | – | – | <=60% | <=60% | – | – | – | – | –
O=C(N[C@@H]1CC[C@@]2(O)[C@H]3Cc4ccc(O)c5c4[C@@]2(CCN3CC2CC2)[C@H]1O5)c1ccc2cc(F)ccc2c1 | Active | – | – | 20 | – | Non-toxic | 81.1 | – | – | <=60% | – | – | 5 | 2.5 | inactive
